Measurements published in ChEMBL document CHEMBL1137728, “Synthesis of novel thiazolone-based compounds containing pyrazoline moiety and evaluation of their anticancer activity” (2009).

Assays:
Assay type in all cases: functional
SNB-75 = assay: Growth inhibition of human SNB75 cells after 48 hrs by SRB assay; settings: SNB-75, 48 h; for TGI: read-out: pTGI (converted)
How it was run: (§1)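 NCI five-dose screen across about 60 human tumour cell lines, at 10-fold dilutions from 10^-4 to 10^-8 M with 48 h continuous exposure, read by SRB. Percent growth used time-zero, untreated control and treated absorbances. GI50 was the concentration giving 50% lower net protein increase than controls. Values beyond the tested range were reported as more or less than the maximum or minimum concentration.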

SK-MEL-5 [1] = assay: Growth inhibition of human SK-MEL-5 cells after 48 hrs by SRB assay; settings: SK-MEL-5, 48 h; for TGI: read-out: pTGI (converted); how it was run: as §1
HL-60(TB) = assay: Growth inhibition of human HL-60(TB) cells after 48 hrs by SRB assay; settings: HL-60, 48 h
How it was run: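 Five-dose NCI-60 assay at 10-fold dilutions, 10^-4 to 10^-8 M, 48 h continuous exposure; SRB protein staining. Absorbance at time zero, untreated control and each concentration gives percent growth. GI50 is the concentration giving 50% lower net protein increase than controls. Values beyond the range tested are reported as above or below the extreme concentration.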

UACC-62 = assay: Growth inhibition of human UACC62 cells after 48 hrs by SRB assay; settings: UACC-62, 48 h; how it was run: as §1
SK-MEL-28 = assay: Growth inhibition of human SK-MEL-28 cells after 48 hrs by SRB assay; settings: SK-MEL-28, 48 h; how it was run: as §1
[2] = Growth inhibition of human […] cells after 48 hrs by SRB assay; settings: for TGI: read-out: pTGI (converted); how it was run: as §1
[3] = Anticancer activity against human NCI60 cells assessed as cell growth at 10 uM after 48 hrs by SRB assay; settings: NCI60, 48 h, read-out: Activity
How it was run: (§2)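 US NCI one-dose screen across about 60 human tumour cell lines. A single concentration of 10^-5 M was applied with 48 h continuous exposure. The end point was sulforhodamine B protein staining, read spectrophotometrically. Results are given as percent growth of treated cells relative to untreated controls.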

SK-MEL-5 [4] = assay: Anticancer activity against human SK-MEL-5 cells assessed as cell growth at 10 uM after 48 hrs by SRB assay; settings: SK-MEL-5, 48 h, read-out: Activity; how it was run: as §2
HT-29 = assay: Growth inhibition of human HT-29 cells after 48 hrs by SRB assay; settings: HT-29, 48 h; how it was run: as §1
SR = assay: Anticancer activity against human SR cells assessed as cell growth at 10 uM after 48 hrs by SRB assay; settings: read-out: Activity; how it was run: as §2
LOX IMVI = assay: Growth inhibition of human LOXIMVI cells after 48 hrs by SRB assay; settings: for TGI: read-out: pTGI (converted); how it was run: as §1
CCRF-CEM [5] = assay: Anticancer activity against human CCRF-CEM cells assessed as cell growth at 10 uM after 48 hrs by SRB assay; settings: read-out: Activity; how it was run: as §2
KM12 = assay: Growth inhibition of human KM12 cells after 48 hrs by SRB assay; settings: KM12, 48 h; how it was run: as §1
HCT-116 = assay: Growth inhibition of human HCT116 cells after 48 hrs by SRB assay; settings: HCT-116, 48 h; how it was run: as §1
DU-145 [6] = assay: Growth inhibition of human DU145 cells after 48 hrs by SRB assay; settings: DU-145, 48 h; how it was run: as §1
T47D = assay: Growth inhibition of human T47D cells after 48 hrs by SRB assay; how it was run: as §1
TK-10 = assay: Growth inhibition of human TK10 cells after 48 hrs by SRB assay; settings: TK-10, 48 h; how it was run: as §1
[7] = Growth inhibition of human Hs 578T cells after 48 hrs by SRB assay; how it was run: as §1
MDA-MB-231 = assay: Growth inhibition of human MDA-MB-231 cells after 48 hrs by SRB assay; settings: MDA-MB-231, 48 h; how it was run: as §1
MCF7 = assay: Growth inhibition of human MCF7 cells after 48 hrs by SRB assay; settings: MCF7, 48 h; how it was run: as §1
OVCAR-3 = assay: Growth inhibition of human OVCAR-3 cells after 48 hrs by SRB assay; settings: OVCAR-3, 48 h; how it was run: as §1
MOLT-4 = assay: Growth inhibition of human MOLT4 cells after 48 hrs by SRB assay; settings: MOLT-4, 48 h; how it was run: as §1
NCI-H460 = assay: Growth inhibition of human NCI-H460 cells after 48 hrs by SRB assay; settings: NCI-H460, 48 h, read-out: pTGI (converted); how it was run: as §1
DU-145 [8] = assay: Anticancer activity against human DU145 cells assessed as cell growth at 10 uM after 48 hrs by SRB assay; settings: DU-145, 48 h, read-out: Activity; how it was run: as §2
SNB-19 = assay: Growth inhibition of human SNB19 cells after 48 hrs by SRB assay; settings: SNB-19, 48 h; how it was run: as §1
HCT-15 = assay: Growth inhibition of human HCT15 cells after 48 hrs by SRB assay; settings: HCT-15, 48 h; how it was run: as §1
SF-268 = assay: Growth inhibition of human SF268 cells after 48 hrs by SRB assay; settings: SF-268, 48 h; how it was run: as §1
IGROV-1 = assay: Growth inhibition of human IGROV1 cells after 48 hrs by SRB assay; settings: IGROV-1, 48 h; how it was run: as §1
CCRF-CEM [9] = assay: Growth inhibition of human CCRF-CEM cells after 48 hrs by SRB assay; how it was run: as §1
HOP-62 = assay: Growth inhibition of human HOP62 cells after 48 hrs by SRB assay; settings: HOP-62, 48 h; how it was run: as §1
Malme-3M = assay: Growth inhibition of human MALME-3M cells after 48 hrs by SRB assay; how it was run: as §1
U-251 = assay: Growth inhibition of human U251 cells after 48 hrs by SRB assay; settings: U-251, 48 h; how it was run: as §1
CAKI-1 = assay: Growth inhibition of human Caki1 cells after 48 hrs by SRB assay; settings: CAKI-1, 48 h; how it was run: as §1
UO-31 = assay: Growth inhibition of human UO31 cells after 48 hrs by SRB assay; settings: UO-31, 48 h; how it was run: as §1
ACHN = assay: Growth inhibition of human ACHN cells after 48 hrs by SRB assay; how it was run: as §1
MDA-MB-435 = assay: Growth inhibition of human MDA-MB-435 cells after 48 hrs by SRB assay; settings: MDA-MB-435, 48 h; how it was run: as §1
SN12C = assay: Growth inhibition of human SN12C cells after 48 hrs by SRB assay; how it was run: as §1

## O=C1N=C(N2N=C(c3ccccc3)CC2c2ccccc2O)/C(=C/c2ccc(O)cc2)S1 (stereo not drawn)
SNB-75
  GI50: 1.95 µM
  TGI: 5.25 µM
SK-MEL-5 [1]
  GI50: 1.7 µM
  TGI: 3.31 µM
HL-60(TB)
  GI50: 1.66 µM
HL-60(TB); read-out: pTGI (converted)
  TGI: 4.9 µM
UACC-62
  GI50: 1.7 µM
UACC-62; read-out: pTGI (converted)
  TGI: 3.31 µM
SK-MEL-28
  GI50: 1.78 µM
[2]
  GI50: 1.86 µM
  TGI: 4.47 µM
[3]
  growth at 10 µM: 1.13%
SK-MEL-5 [4]
  growth at 10 µM: -96.3%
HT-29
  GI50: 1.91 µM

## O=C1N=C(N2N=C(c3ccccc3)CC2c2ccccc2O)S/C1=C\c1ccccc1Cl (stereo not drawn)
SR
  growth at 10 µM: 45.6%
[3]
  growth at 10 µM: 102%

## O=C1N=C(N2N=C(c3ccccc3)CC2c2ccccc2O)/C(=C/c2ccc(Cl)cc2)S1 (stereo not drawn)
LOX IMVI
  GI50: 1.86 µM
  TGI: 3.55 µM

## O=C1N=C(N2N=C(c3ccccc3)CC2c2ccccc2O)CS1 (stereo not drawn)
[3]
  growth at 10 µM: 83.6%
CCRF-CEM [5]
  growth at 10 µM: -5.39%

## COc1cc(/C=C2/SC(N3N=C(c4ccccc4)CC3c3ccccc3O)=NC2=O)cc(OC)c1O (stereo not drawn)
KM12
  GI50: 1.82 µM
KM12; read-out: pTGI (converted)
  TGI: 3.63 µM
HCT-116
  GI50: 1.55 µM
HCT-116; read-out: pTGI (converted)
  TGI: 2.95 µM
DU-145 [6]
  GI50: 1.55 µM
DU-145 [6]; read-out: pTGI (converted)
  TGI: 3.09 µM
T47D
  GI50: 1.78 µM
T47D; read-out: pTGI (converted)
  TGI: 3.98 µM
TK-10
  GI50: 1.78 µM
TK-10; read-out: pTGI (converted)
  TGI: 3.98 µM
[7]
  GI50: 1.38 µM
[7]; read-out: pTGI (converted)
  TGI: 3.72 µM
SNB-75
  GI50: 1.74 µM
  TGI: 4.27 µM
MDA-MB-231
  GI50: 1.45 µM
MDA-MB-231; read-out: pTGI (converted)
  TGI: 3.02 µM
MCF7
  GI50: 1.95 µM
MCF7; read-out: pTGI (converted)
  TGI: 4.9 µM
OVCAR-3
  GI50: 1.41 µM
OVCAR-3; read-out: pTGI (converted)
  TGI: 2.82 µM
MOLT-4
  GI50: 1.7 µM
NCI-H460
  TGI: 3.31 µM
SK-MEL-5 [1]
  GI50: 1.91 µM
  TGI: 10.5 µM
DU-145 [8]
  growth at 10 µM: -57%
SNB-19
  GI50: 1.78 µM
SNB-19; read-out: pTGI (converted)
  TGI: 3.72 µM
HCT-15
  GI50: 1.23 µM
HCT-15; read-out: pTGI (converted)
  TGI: 2.69 µM
SF-268
  GI50: 1.86 µM
SF-268; read-out: pTGI (converted)
  TGI: 4.47 µM
IGROV-1
  GI50: 1.58 µM
IGROV-1; read-out: pTGI (converted)
  TGI: 2.88 µM
CCRF-CEM [9]
  GI50: 2 µM
CCRF-CEM [9]; read-out: pTGI (converted)
  TGI: 5.62 µM
[2]
  GI50: 1.7 µM
  TGI: 6.92 µM
HOP-62
  GI50: 0.759 µM
HOP-62; read-out: pTGI (converted)
  TGI: 15.5 µM
Malme-3M
  GI50: 2 µM
Malme-3M; read-out: pTGI (converted)
  TGI: 4.9 µM
U-251
  GI50: 1.51 µM
U-251; read-out: pTGI (converted)
  TGI: 2.82 µM
CAKI-1
  GI50: 1.02 µM
CAKI-1; read-out: pTGI (converted)
  TGI: 3.24 µM
[3]
  growth at 10 µM: 42.6%
LOX IMVI
  GI50: 1.55 µM
  TGI: 2.95 µM
UO-31
  GI50: 1.91 µM
UO-31; read-out: pTGI (converted)
  TGI: 4.27 µM
HT-29
  GI50: 0.427 µM
HT-29; read-out: pTGI (converted)
  TGI: 2.82 µM
ACHN
  GI50: 1.17 µM
ACHN; read-out: pTGI (converted)
  TGI: 10.2 µM
MDA-MB-435
  GI50: 1.82 µM
MDA-MB-435; read-out: pTGI (converted)
  TGI: 3.63 µM
SN12C
  GI50: 1.58 µM
SN12C; read-out: pTGI (converted)
  TGI: 4.9 µM
